Experiments:
[1] = tested on: Mus musculus; test: Anticonvulsant activity in ip dosed Swiss mouse assessed as protection against seizures measured at 0.5 hrs of time to peak effect by 6 Hz test by 6 Hz psychomotor seizure test; format: functional
Outline: (§1)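 Median effective doses (ED50, mg/kg) were determined i.p. in mice at the time of peak effect in the MES, sc PTZ or 6 Hz tests. Only compounds giving at least 50% protection at 100 mg/kg in that test were taken forward.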

[2] = tested on: Mus musculus; test: Anticonvulsant activity in Swiss mouse assessed as protection against seizures at 300 mg/kg, ip dosed 0.25 hrs before initiation of maximal electroconvulsions by maximal electroshock test; format: functional
Outline: (§2)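 Mice were dosed i.p. at a fixed 300 or 100 mg/kg (6 Hz: 100 mg/kg only). Protection was then scored against MES, sc PTZ or 6 Hz seizures at pretreatment times of 0.25, 0.5, 1 and 2 h. Groups were four mice, scored as number protected / number tested. This also gives the time course and time of peak effect.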

[3] = tested on: Mus musculus; test: Protective index, ratio of neurotoxic TD50 in Swiss mouse by Chimney test to anticonvulsant ED50 in Swiss mouse measured at 0.5 hrs of time to peak effect by subcutaneous pentylenetetrazole seizure test; format: functional
Outline: (§3)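 Protective index was calculated as TD50 (chimney test, mouse, i.p.) divided by ED50 from the matching MES, sc PTZ or 6 Hz test, both taken at the time of peak effect.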

[4] = tested on: Mus musculus; test: Anticonvulsant activity in Swiss mouse assessed as protection against seizures at 300 mg/kg, ip dosed 0.25 hrs before pentylenetetrazole challenge by subcutaneous pentylenetetrazole seizure test; format: functional; outline: as §2
[5] = tested on: Mus musculus; test: Anticonvulsant activity in Swiss mouse assessed as protection against seizures at 100 mg/kg, ip dosed 0.5 hrs before initiation of maximal electroconvulsions by maximal electroshock test; format: functional; outline: as §2
[6] = biological target: CYP3A4 (Homo sapiens, UniProt P08684); test: Inhibition of human recombinant CYP3A4 assessed as remaining enzyme activity by measuring conversion of luciferin-PPXE into D-luciferin at 25 uM by luminescence CYP3A4 P450-Glo assay relative to untreated control; format: ADME; settings: recombinant CYP3A4, probe luciferin-PPXE, read-out: Activity
Sequence of CYP3A4 (P08684 whole entry): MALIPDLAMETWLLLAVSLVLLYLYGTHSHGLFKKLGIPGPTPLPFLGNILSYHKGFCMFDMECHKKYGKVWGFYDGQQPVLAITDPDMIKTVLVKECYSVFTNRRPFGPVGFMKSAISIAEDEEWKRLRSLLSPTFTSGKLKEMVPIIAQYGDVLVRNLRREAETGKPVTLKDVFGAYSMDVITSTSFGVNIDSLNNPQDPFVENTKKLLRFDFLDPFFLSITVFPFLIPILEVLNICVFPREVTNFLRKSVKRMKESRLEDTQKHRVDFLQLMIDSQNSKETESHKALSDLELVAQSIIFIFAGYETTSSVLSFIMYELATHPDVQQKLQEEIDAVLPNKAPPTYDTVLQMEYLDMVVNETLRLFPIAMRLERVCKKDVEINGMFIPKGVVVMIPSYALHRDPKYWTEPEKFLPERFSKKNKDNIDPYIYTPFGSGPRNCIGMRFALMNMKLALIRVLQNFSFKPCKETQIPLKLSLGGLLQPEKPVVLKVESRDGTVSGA

[7] = Ratio of IC50 for test compound to IC50 for doxorubicin against HEK293 cells assessed as reduction in cell viability after 48 hrs by EZ4U label based assay; settings: human, read-out: Ratio IC50
[8] = tested on: Mus musculus; test: Anticonvulsant activity in Swiss mouse model of 6 Hz psychomotor seizure mode assessed as protection against seizures at 100 mg/kg, ip dosed 1 hr before 6 Hz electrical stimulation by 6 Hz test; format: functional; outline: as §2
[9] = tested on: Mus musculus; test: Anticonvulsant activity in ip dosed Swiss mouse assessed as protection against seizures measured at 1 hr of time to peak effect by 6 Hz test by 6 Hz psychomotor seizure test; format: functional
[10] = tested on: Mus musculus; test: Anticonvulsant activity in Swiss mouse model of 6 Hz psychomotor seizure mode assessed as protection against seizures at 100 mg/kg, ip dosed 2 hrs before 6 Hz electrical stimulation by 6 Hz test; format: functional; outline: as §2
[11] = tested on: Mus musculus; test: Anticonvulsant activity in Swiss mouse assessed as protection against seizures at 100 mg/kg, ip dosed 0.5 hrs before pentylenetetrazole challenge by subcutaneous pentylenetetrazole seizure test; format: functional; outline: as §2
[12] = species on record: Rattus norvegicus; test: Inhibition of [125I]omega-conotoxin GVIA binding to N-type calcium channel in rat cerebral cortex synaptosomes at 100 uM incubated for 30 mins by scintillation counting based radioligand displacement assay; format: subcellular
[13] = tested on: Mus musculus; test: Anticonvulsant activity in Swiss mouse assessed as protection against seizures at 100 mg/kg, ip dosed 2 hrs before pentylenetetrazole challenge by subcutaneous pentylenetetrazole seizure test; format: functional; outline: as §2
[14] = tested on: Liver microsome; test: Drug metabolism in human liver microsomes assessed as metabolite M2 formation at 50 uM in presence of NADPH regeneration system pre-incubated at 37 degC for 5 min and measured 2 hrs after post NADPH system addition by UPLC and LC-MS/MS method; format: ADME
Outline: (§4)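 The compound was incubated 2 h with human liver microsomes. Metabolites were detected by full-scan chromatogram and identified by LC/MS from their [M+H]+ molecular masses.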

[15] = tested on: Liver microsome; test: Drug metabolism in human liver microsomes assessed as metabolite M4 formation at 50 uM in presence of NADPH regeneration system pre-incubated at 37 degC for 5 min and measured 2 hrs after post NADPH system addition by UPLC and LC-MS/MS method; format: ADME; outline: as §4
[16] = tested on: Mus musculus; test: Anticonvulsant activity in Swiss mouse assessed as protection against seizures at 100 mg/kg, ip dosed 1 hr before initiation of maximal electroconvulsions by maximal electroshock test; format: functional; outline: as §2
[17] = tested on: Mus musculus; test: Anticonvulsant activity in ip dosed Swiss mouse assessed as protection against seizures measured at 0.5 hrs of time to peak effect by subcutaneous pentylenetetrazole seizure test; format: functional; outline: as §1
[18] = tested on: Mus musculus; test: Anticonvulsant activity in Swiss mouse assessed as protection against seizures at 300 mg/kg, ip dosed 2 hrs before pentylenetetrazole challenge by subcutaneous pentylenetetrazole seizure test; format: functional; outline: as §2
[19] = tested on: Liver microsome; test: Drug metabolism in human liver microsomes assessed as metabolite M3 formation at 50 uM in presence of NADPH regeneration system pre-incubated at 37 degC for 5 min and measured 2 hrs after post NADPH system addition by UPLC and LC-MS/MS method; format: ADME; outline: as §4
[20] = tested on: Mus musculus; test: Anticonvulsant activity in Swiss mouse assessed as protection against seizures at 300 mg/kg, ip dosed 0.5 hrs before pentylenetetrazole challenge by subcutaneous pentylenetetrazole seizure test; format: functional; outline: as §2
[21] = tested on: Mus musculus; test: Anticonvulsant activity in Swiss mouse assessed as protection against seizures at 300 mg/kg, ip dosed 1 hr before initiation of maximal electroconvulsions by maximal electroshock test; format: functional; outline: as §2
[22] = Toxicity against HEK293 cells assessed as reduction in cell viability after 48 hrs by EZ4U label based assay; settings: human
Outline: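 HEK-293 human embryonic kidney cells were incubated with compound for 48 h and viability was then measured. Doxorubicin served as standard.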

[23] = tested on: Liver microsome; test: Drug metabolism in human liver microsomes assessed as metabolite M1 formation at 50 uM in presence of NADPH regeneration system pre-incubated at 37 degC for 5 min and measured 2 hrs after post NADPH system addition by UPLC and LC-MS/MS method; format: ADME; outline: as §4
[24] = tested on: Mus musculus; test: Protective index, ratio of neurotoxic TD50 in Swiss mouse by Chimney test to anticonvulsant ED50 in Swiss mouse measured at 1 hr of time to peak effect by subcutaneous pentylenetetrazole seizure test; format: functional; outline: as §3
[25] = tested on: Mus musculus; test: Anticonvulsant activity in Swiss mouse assessed as protection against seizures at 100 mg/kg, ip dosed 1 hr before pentylenetetrazole challenge by subcutaneous pentylenetetrazole seizure test; format: functional; outline: as §2
[26] = tested on: Mus musculus; test: Anticonvulsant activity in Swiss mouse assessed as protection against seizures at 100 mg/kg, ip dosed 2 hrs before initiation of maximal electroconvulsions by maximal electroshock test; format: functional; outline: as §2
[27] = Protective index, ratio of neurotoxic TD50 in Swiss mouse by Chimney test to anticonvulsant ED50 in Swiss mouse measured at 1 hr of time to peak effect by 6 Hz test by 6 Hz psychomotor seizure test; format: toxicity; settings: in vivo, read-out: Ratio TD50/ED50
Outline: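 Neurotoxicity (TD50) estimated in mice i.p. by chimney test for motor coordination impairment; protective index calculated as TD50/ED50 for each seizure model.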

[28] = tested on: Mus musculus; test: Anticonvulsant activity in Swiss mouse assessed as protection against seizures at 300 mg/kg, ip dosed 1 hr before pentylenetetrazole challenge by subcutaneous pentylenetetrazole seizure test; format: functional; outline: as §2

CC(C(=O)N1CCN(c2cccc(C(F)(F)F)c2)CC1)N1C(=O)CCC1=O (racemic)
ED50 [1]: 21 mg/kg
Activity [2]: 75%
Ratio TD50/ED50 [3]: >25.04
Activity [4]: 100%
Activity [5]: 75%
activity at 25 µM [6]: 68.4%
selectivity ratio at 48 h [7]: 100
Activity [8]: 100%
ED50 [9]: 35 mg/kg
Activity [10]: 100%
Activity [11]: 100%
inhibition [12]: 13.9%
Activity [13]: 75%
Drug metabolism [14]: metabolite_detected
Drug metabolism [15]: metabolite_detected
Activity [16]: 50%
ED50 [17]: 59.9 mg/kg
Activity [18]: 100%
Drug metabolism [19]: metabolite_detected
Activity [20]: 100%
Activity [21]: 100%
IC50 at 48 h [22]: 50.7 µM
Drug metabolism [23]: metabolite_detected
Ratio TD50/ED50 [24]: 9.28
Activity [25]: 75%
Activity [26]: 0%
selectivity ratio at 1 h [27]: 23.5
Activity [28]: 100%

Reference: ChEMBL document CHEMBL3580554, “Design, synthesis, and anticonvulsant activity of new hybrid compounds derived from 2-(2,5-dioxopyrrolidin-1-yl)propanamides and 2-(2,5-dioxopyrrolidin-1-yl)butanamides” (J Med Chem, 2015)
